Test results taken from ChEMBL document CHEMBL1129639, “Synthesis and cardiotonic activity of novel pyrimidine derivatives: crystallographic and quantum chemical studies” (J Med Chem, 1996).

How the values were obtained:
Type in all cases: functional
[1] = species: Cavia porcellus; assay: Effect on the contractile force of spontaneously beating atria from Reserpine-treated guinea pigs as percentage variation from the control at concentration of 10E-6 M
Procedure, shortened: (§1)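 Atria from reserpine-treated guinea pigs (reserpine 2 mg/kg ip, 48 and 24 h before death; only tyramine-unresponsive preparations used). Bath solution at 29 °C, gassed 95% O2/5% CO2, pH 7.5, resting tension […]. After 90 min equilibration, compound added cumulatively, 5 min per concentration. Isometric developed-tension amplitude or beating rate given as % variation from untreated control. Mean ± SEM, 6-10 assays.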

[2] = species: Cavia porcellus; assay: Effect on the contractile force of spontaneously beating atria from Reserpine-treated guinea pigs as percentage variation from the control at concentration of 3 x 10E-6 M; procedure, shortened: as §1
[3] = species: Cavia porcellus; assay: Compound was evaluated for its effect on the frequency rate of spontaneously beating atria from Reserpine-treated guinea pigs as percentage variation from the control at different concentration of 10E-4 M; procedure, shortened: as §1
[4] = species: Cavia porcellus; assay: Effect on the contractile force of spontaneously beating atria from Reserpine treated guinea pigs as percentage variation from the control at concentration of 10E-4 M; procedure, shortened: as §1
[5] = species: Cavia porcellus; assay: Compound was evaluated for its effect on the frequency rate of spontaneously beating atria from Reserpine-treated guinea pigs as percentage variation from the control at different concentration of 10E-6 M; procedure, shortened: as §1
[6] = species: Cavia porcellus; assay: Compound was evaluated for its effect on the frequency rate of spontaneously beating atria from Reserpine-treated guinea pigs as percentage variation from the control at different concentration of 10E-5 M; procedure, shortened: as §1
[7] = species: Cavia porcellus; assay: Effect on the contractile force of spontaneously beating atria from Reserpine-treated guinea pigs as percentage variation from the control at concentration of 10E-3 M; procedure, shortened: as §1
[8] = species: Cavia porcellus; assay: Effect on the contractile force of spontaneously beating atria from Reserpine-treated guinea pigs as percentage variation from the control at concentration of 10E-5 M; procedure, shortened: as §1
[9] = species: Cavia porcellus; assay: Compound was evaluated for its effect on the frequency rate of spontaneously beating atria from Reserpine-treated guinea pigs as percentage variation from the control at different concentration of 3 x 10E-4 M; procedure, shortened: as §1
[10] = species: Cavia porcellus; assay: Compound was evaluated for its effect on the frequency rate of spontaneously beating atria from Reserpine-treated guinea pigs as percentage variation from the control at different concentration of 3 x 10E-5 M; procedure, shortened: as §1
[11] = species: Cavia porcellus; assay: Compound was evaluated for its effect on the frequency rate of spontaneously beating atria from Reserpine-treated guinea pigs as percentage variation from the control at different concentration of 3 x10E-6 M; procedure, shortened: as §1
[12] = species: Cavia porcellus; assay: Effect on the contractile force of spontaneously beating atria from Reserpine-treated guinea pigs as percentage variation from the control at concentration of 3 x 10E-5 M; procedure, shortened: as §1
[13] = species: Cavia porcellus; assay: Effect on the contractile force of spontaneously beating atria from Reserpine-treated guinea pigs as percentage variation from the control at concentration of 3 x 10E-4 M; procedure, shortened: as §1
[14] = species: Cavia porcellus; assay: Compound was evaluated for its effect on the frequency rate of spontaneously beating atria from Reserpine-treated guinea pigs as percentage variation from the control at different concentration of 10E-3 M; procedure, shortened: as §1
[15] = species: Cavia porcellus; assay: Compound was evaluated for its effect on the frequency rate of spontaneously beating atria from Reserpine-treated guinea pigs as percentage variation from the control at concentration of 3 x 10E-6 M; procedure, shortened: as §1
[16] = species: Cavia porcellus; assay: Compound was evaluated for its effect on the frequency rate of spontaneously beating atria from Reserpine-treated guinea pigs as percentage variation from the control at concentration of 3 x 10E-4 M; procedure, shortened: as §1
[17] = species: Cavia porcellus; assay: Compound was evaluated for its effect on the frequency rate of spontaneously beating atria from Reserpine-treated guinea pigs as percentage variation from the control at concentration of 3 x 10E-5 M; procedure, shortened: as §1
[18] = species: Cavia porcellus; assay: Effect on the frequency rate of spontaneously beating atria from Reserpine-treated guinea pigs as percentage variation from the control at concentration of 10E-3 M; procedure, shortened: as §1
[19] = species: Cavia porcellus; assay: Effect on the frequency rate of spontaneously beating atria from Reserpine-treated guinea pigs as percentage variation from the control at concentration of 10E-4 M; procedure, shortened: as §1
[20] = species: Cavia porcellus; assay: Compound was evaluated for its effect on the contractile force of spontaneously beating atria from Reserpine-treated guinea pigs as percentage variation from the control at concentration 10E-3 M; procedure, shortened: as §1
[21] = species: Cavia porcellus; assay: Effect on the frequency rate of spontaneously beating atria from Reserpine-treated guinea pigs as percentage variation from the control at concentration of 10E-5 M; procedure, shortened: as §1
[22] = species: Cavia porcellus; assay: Compound was evaluated for its effect on the frequency rate of spontaneously beating atria from Reserpine-treated guinea pigs as percentage variation from the control at concentration of 10e-6 M; procedure, shortened: as §1

SMILES: CN(C)c1ncccn1
- Variation [1]: 0%
- Variation [2]: 4.92%
- Variation [3]: 9.72%
- Variation [4]: 15.08%
- Variation [5]: 0%
- Variation [6]: 1.33%
- Variation [7]: 41.66%
- Variation [8]: 9.17%
- Variation [9]: 17.44%
- Variation [10]: 3.72%
- Variation [11]: 0%
- Variation [12]: 11.63%
- Variation [13]: 37.73%
- Variation [14]: 25.17%

SMILES: CCOC(=O)c1cnc(N(C)C)nc1C
- Variation [15]: 0%
- Variation [1]: 2.79%
- Variation [2]: 7.12%
- Variation [16]: 10.71%
- Variation [17]: 3.57%
- Variation [4]: -21.41%
- Variation [18]: -17.85%
- Variation [19]: 7.14%
- Variation [8]: 9.91%
- Variation [20]: -49.52%
- Variation [21]: 0%
- Variation [12]: 15.88%
- Variation [13]: -25.87%
- Variation [22]: -3.57%
